Hits are enriched below; roughly 2.3% of the tested compounds scored in any of these assays.
FN deposit inh: fibronectin deposition inhibition; AH1F fibroblasts, Alexa488-fibronectin deposition fluorescence, overnight; inhibition, % at 12.6 µM; 350,000 tested, 0.086% active; AID 743247;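 active = mean inhibition across replicates of 30% or more, regardless of how many single replicates reach that level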;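 also: positive control wells lacked labelled fibronectin entirely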
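Test system: AH1F fibroblast monolayer depositing Alexa488-labelled fibronectin into matrix. Input: 10000 cells per well. Technique: fluorescence, ex 485 nm, em 525 nm. Buffer or medium: DMEM plus 2% serum, read in PBS. Timing: 1 h cell adhesion before compound, then overnight fibronectin incubation. Compound: single dose, pinned. Read-out basis: inhibition from reduced deposited-fibronectin fluorescence.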
LGR2 antag: inhibitors of bursicon-induced Drosophila LGR2 receptor cAMP signaling; HEK293 LGR2, CRE-luciferase, bursicon-stimulated, 4 h; inhibition, % at 9.99 µM; 380,000 tested, 0.35% active; AID 720647;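 active = drop in luminescence signal, shown as inhibition above about 50% in the replicate tests, limit read from the data, passing the limit was not always enough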;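 also: agonist challenge used bursicon conditioned medium at about half maximal strength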
TWEAK Fn14 block: inhibitors of TWEAK-Fn14 interaction signaling | TWEAK-stimulated Fn14 reporter cells, luciferase luminescence, 8 h | inhibition, % at 10 µM | 360,000 tested, 2% active | AID 1159606; in the data active = inhibition above about 50%
TROY NFkB inh: blocks TROY-dependent signaling in reporter cells; Q293 LMP1-TROYcd NF-kB luciferase reporter, 4 h; inhibition, % at 10 µM; 360,000 tested, 0.98% active;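 active = compounds whose plate-normalised and pattern-corrected inhibition of the luciferase reporter signal at the single screening dose is 50% or more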
EWS-Fli inh: blocks EWS/Fli oncoprotein-driven transcription; inhibition, % at 12.6 µM; A673 NR0B1-luciferase reporter, viability-normalised; 350,000 tested, 0.67% active;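 active = mean inhibition of at least 50% after viability correction, with every replicate also passing that limit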;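 also: firefly luciferase signal divided by Alamar Blue viability fluorescence both relative to DMSO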
Xi reactivation: activators of X-chromosome reactivation in mouse fibroblasts | XiGFP mouse fibroblasts, % GFP-positive cells imaging, 3 d; cells co-treated with 5-aza-dC sensitizer; scaled so ellipticine positive control = 100% | activation, % at 7.58 µM | 360,000 tested, 0.055% active | AID 743238;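 active = mean normalized replicate activation at least 10% and every replicate at or above 10%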;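 also: 0% = median of on-plate neutral control wells and 100% = ellipticine 6 µM median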
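Material: SV40-immortalized XiGFP fibroblast cells, line 68-5-11 | Buffer or medium: DMEM containing 5-aza-dC | Dosing: One concentration, pinned | Times: 3 d treatment, 15 min room-temperature fixation | Controls: Ellipticine 6 µM positive control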
Starred values were filed as active, the others as inactive; ? = inconclusive; nt = no result given.

SMILES	FN deposit inh	LGR2 antag	TWEAK Fn14 block	TROY NFkB inh	EWS-Fli inh	Xi reactivation
Cc1cc(C)cc(S(=O)(=O)Cc2noc(C(=O)NCc3ccccc3)c2C(=O)NCc2ccccc2)c1	4.6	-16.6	8.8	-5.6	6.4	0.0
COc1cccc(-c2nc(NCc3ccccc3)c3ccccc3n2)c1O	-5.5	-3.0	19.5	29.6	20.6	0.0
O=C(Nc1ccc2c(c1)OCCO2)c1coc2ccccc2c1=O	0.8	13.8	86.9*	85.4*	nt	0.5
O=C(COc1ccc(Cl)cc1)Nc1ncc([N+](=O)[O-])s1	-6.4	35.2	79.2*	48.4	-13.3	0.0
OCc1cn(-c2ccccc2)nc1-c1ccc(-c2nn(-c3ccccc3)cc2CO)cc1	nt	12.0	51.7*	26.5	nt	nt
COc1cc(/C=C2\SC(N)=NC2=O)ccc1O	4.3	?	99.7*	39.1	32.1	0.0
Cc1ccccc1CSc1nc(C(C)(C)C)cc(=O)[nH]1	2.8	-23.4	1.7	64.7*	10.2	0.2
C[C@@H]1CN([C@H](C)CO)C(=O)Cc2cc(NC(=O)c3ccncc3)ccc2O[C@@H]1CN(C)S(=O)(=O)c1ccc(Cl)cc1	nt	-12.8	nt	nt	6.1	-1.2
CCCNC(=O)N(C)C[C@H]1Oc2ncc(-c3cccc(C#N)c3)cc2C(=O)N([C@H](C)CO)C[C@H]1C	nt	-10.6	nt	nt	-3.7	0.9
O=C(CN1CCCC1)Nc1ccc(Oc2ccc(NC(=O)CN3CCCC3)cc2)cc1	30.2*	nt	0.0	4.2	nt	nt
COC1(OC)N=C(N)C2(C#N)C(c3ccccc3)NC(C)=CC12C#N (stereo unspecified)	nt	nt	13.9	-7.5	nt	nt
CCCCN(CC)Cc1ccc(CNC(=S)Nc2ccc(C)cc2Cl)o1	-3.2	2.0	73.9*	42.1	20.6	-0.1
Cc1ccc([N+](=O)[O-])cc1N=Nc1c(C)[nH]n(C(N)=S)c1=O	-4.6	-15.6	-4.3	-0.4	13.9	0.0
O=C(c1ccc(S(=O)(=O)c2cccc(Cl)c2)c([N+](=O)[O-])c1)N1CCN(Cc2ccccc2)CC1	-15.4	5.2	83.8*	33.2	nt	0.1
Cc1ccc(O)c(N=Nc2ccccc2)n1	-5.4	?	57.5*	25.6	-84.5	0.3
CCOC(=O)C1=C(C)NC(=O)NC1c1ccc(OC(=O)c2ccco2)cc1 (stereo unspecified)	nt	nt	-24.3	21.9	nt	nt
O=C(c1ccoc1)N1CCN(c2cc(-c3ccncc3)nc3cc(-c4cccc(Cl)c4)nn23)CC1	-2.6	2.6	12.8	-6.1	11.7	0.3
COc1ccc(OC)c(Nc2ncnc3ccc(Br)cc23)c1	-14.6	28.4	36.1	17.8	0.2	-0.1
CC(=O)c1ccc(NC(=O)CN2CCOCC2)cc1	-1.4	-9.8	109.6*	-2.6	-1.7	0.0
CC(C)(C)c1ccc(C(=O)Nc2cnccn2)cc1	nt	nt	60.7*	13.4	nt	nt
N#C/C(=C\c1ccc(Cl)cc1Cl)c1n[nH]c(Cn2cncn2)n1	nt	nt	65.3*	nt	nt	nt
CC(C)(C)[S@@](=O)N1Cc2cc(C(=O)NCc3ccccc3F)nc(-c3cccc(-c4cncnc4)c3)c2[C@H]1CCO	31.0*	nt	nt	nt	-7.9	0.0
C[C@H]1CCCCO[C@@H](CN(C)C(=O)NC2CCCCC2)[C@@H](C)CN([C@@H](C)CO)C(=O)c2cc(NS(=O)(=O)c3ccc(F)cc3)ccc2O1	-11.9	4.6	nt	nt	10.3	-0.1
CO[C@@H]1CN(C)C(=O)c2ccc(NC(=O)c3ccc(-c4ccccc4)cc3)cc2OC[C@H](C)NC[C@@H]1C	2.1	7.4	nt	nt	14.0	-0.1
CCOC(=O)c1c2c(n(C)c1C)C(=O)C(=O)c1ccc(Br)cc1-2	7.6	nt	86.9*	44.6	nt	nt
SMILES	FN deposit inh	LGR2 antag	TWEAK Fn14 block	TROY NFkB inh	EWS-Fli inh	Xi reactivation
Cc1ccc(S(=O)(=O)Nc2ccc3c(c2)C(=O)N([C@H](C)CO)C[C@@H](C)[C@H](CN(C)S(=O)(=O)c2cn(C)cn2)OCCCC[C@@H](C)O3)cc1	-0.8	3.5	nt	nt	-5.2	0.0
COc1ccc(S(=O)(=O)Nc2cc(C(C)C)c(O)cc2C)cc1	-1.5	nt	-1.7	-1.5	nt	nt
COCC(=O)N(C)C[C@@H]1Oc2ncc(-c3ccccc3F)cc2C(=O)N([C@H](C)CO)C[C@H]1C	-14.0	-13.9	nt	nt	-15.7	-0.9
O=c1c2ccccc2sn1-c1cc(S(=O)(=O)N2CCOCC2)ccc1N1CCOCC1	49.5*	3.7	-3.5	-10.2	nt	nt
C[C@@H]1CN([C@H](C)CO)S(=O)(=O)c2ccc(-c3ccc(F)cc3)cc2O[C@@H]1CN(C)C(=O)C1CCC1	nt	-1.1	nt	nt	2.7	-0.6
COc1cc(/C=C2\SC(=S)N(N3CCOCC3)C2=O)cc(OC)c1OC	9.6	16.3	3.5	-6.4	nt	?
Cc1ccc(Nc2nc(-c3c(C)nc4ncccn34)cs2)cc1	nt	nt	10.8	1.5	nt	nt
O=C(NNc1nc2ccccc2s1)Nc1ccc(Cl)c(Cl)c1	-19.2	18.5	51.9*	82.2*	2.9	0.1
CN(C)c1ccc2c(c1)[C@@H]1C[C@H](CC(=O)NCc3cccc(F)c3)O[C@@H](CO)[C@@H]1O2	nt	7.4	nt	nt	2.0	0.3
COc1cc(-c2noc(C)c2C#Cc2ccc(N)cc2)cc(OC)c1OC	nt	-14.6	40.0	28.6	?	0.2
Cn1cnc(C(=O)NCc2ccc(CNC(=O)OC(C)(C)C)cc2)c1C(=O)NCc1ccc(CNC(=O)OC(C)(C)C)cc1	-9.7	1.2	58.3*	20.8	27.3	0.0
Cc1ccc(S(=O)(=O)N2CC[C@H]3[C@H](CO)Nc4ccc(-c5cccc(C(=O)N(C)C)c5)cc4[C@H]32)cc1	30.6*	7.6	nt	nt	-15.1	0.1
Cc1nc2cc(NC(=O)c3ccc(S(=O)(=O)N(C)c4ccccc4)cc3)ccc2o1	6.0	-16.1	74.2*	13.8	nt	-0.1
C[C@H]1CN([C@@H](C)CO)C(=O)c2c(c3ccccc3n2C)-c2ccccc2CO[C@@H]1CN(C)C(=O)Cc1ccccc1	-13.7	23.6	nt	nt	11.5	-0.7
COc1ccc(CNC(=O)CNS(=O)(=O)c2ccc(Cl)cc2)cc1	-2.1	nt	82.0*	79.8*	1.4	0.0
Cc1cc(Nc2ccc(C)c(C)c2)c2ccccc2n1	2.5	13.8	-24.8	-11.7	13.6	0.3
O=C(C[C@@H]1CC[C@@H]2[C@H](COC[C@@H](O)CN2C(=O)c2ccccn2)O1)N1CCN(c2ccccc2)CC1	-1.7	-4.5	nt	nt	-3.8	0.0
COc1ccc(NC(=O)Nc2ccc3c(c2)C(=O)N([C@H](C)CO)C[C@H](C)[C@H](CN(C)C(=O)Nc2c(C)noc2C)O3)cc1	nt	13.5	nt	nt	-3.3	-0.2
CCN(CC)Cc1c(O)ccc2occ(C(=O)c3ccc(OC)cc3)c12	nt	nt	-17.0	-3.9	nt	nt
COc1cc(C(=O)NCCOc2cc(C)ccc2C(C)C)cc(OC)c1OC	-1.7	6.8	61.8*	41.6	15.3	0.3
C=C1C(=O)[C@]23C[C@H]1CC[C@H]2[C@]1(C)[C@@H](O)CC[C@@](C)(C(=O)O)[C@H]1C[C@@H]3O	nt	-27.0	40.0	4.1	11.2	0.1
Cc1ccccc1S(=O)(=O)N[C@@H]1CC[C@@H](CCNS(=O)(=O)c2cccc(F)c2)O[C@@H]1CO	2.1	-10.2	nt	nt	-2.4	0.3
COc1ccc(C(=O)/C=C2\Sc3ccccc3N2C)cc1	-1.9	-22.3	42.4	-25.3	-86.3	0.1

Screening results as filed in PubChem.
